This data set is described as follows: Toxicity liver stage against HepG2, at 10uM. Type of data set: cell-based. Also noted: test concentration 10 uM, cell line HepG2-A16-CD81EGFP. As to conditions: human, HepG2-A16-CD81EGFP cells; read-out: INHIBITION
The method in brief: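 Uninfected HepG2-A16-CD81EGFP cells, 3 × 10^3 per well, 1536-well, plated on prespotted compound at 10 μM final, parasite-free screening media added to match infected plates; puromycin 10 μM positive, DMSO 0.5% negative; run in parallel with 48 h PbLuc assay at 37 °C, 5% CO2; viability by CellTiter-Glo luminescence, normalized to controls.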
With `COc1cccc(-c2nc(C)c(C(=O)N[C@H](CO)CC(C)C)s2)c1`, the cytotoxicity at 10 µM came out at 5.08%.

With `CC[C@H](C)[C@H](NC(=O)Cn1ccc2ccc(F)cc21)C(=O)OC`, the cytotoxicity at 10 µM was 4.12%.

For `Cc1cccc2c1N(C)C(=O)C21CC(=O)Nc2c1cnn2C(C)(C)C` (stereo not given), the cytotoxicity at 10 µM is -1.65%.

For the compound `CCCc1cc(=O)[nH]c2nnc(SCC(=O)NC(C)(C)C)n12`, the cytotoxicity at 10 µM was 9.57%.

For the compound `CC(C)C(=O)N1CCC2(CC1)NC(=O)[C@H]1CN(Cc3cccnc3)C[C@H]12`, the cytotoxicity at 10 µM is -0.331%.

On to `CC(=O)N1CCc2[nH]nc(C(=O)N3CCOCC3)c2C1`, for which the cytotoxicity at 10 µM is -7.37%.

With `CC(=O)N1[C@H](CN(C)C)C[C@@H]2CN(C(=O)c3ccsc3)CC[C@@H]21`, the cytotoxicity at 10 µM was -0.744%.

Regarding `Cc1noc(C)c1CN1C[C@@H]2COC[C@]2(COc2ccc(C#N)cn2)C1`, the cytotoxicity at 10 µM worked out at 9.49%.

On to `Cc1ccoc1C(=O)N1C[C@@H]2COC[C@]2(CNS(C)(=O)=O)C1`, for which the cytotoxicity at 10 µM is -1.14%.

For `O=C(c1cc(-n2cccc2)ccc1Cl)N1CCC2(CC1)OCCO2`, the cytotoxicity at 10 µM is -7.58%.

Consider `Cc1noc(C)c1CN1CC2(CCN(C(=O)c3c[nH]cn3)C2)CC1=O` (stereo not given), for which the cytotoxicity at 10 µM is -5.23%.

In the case of `O=C(c1ccn(COc2ccc(F)cc2)n1)N1CCCCCC1`, the cytotoxicity at 10 µM is 9.84%.

`CCCn1nnc(NCc2cc(Br)cc(Br)c2OC)n1`: the cytotoxicity at 10 µM amounted to 12.6%.

For `CCC(=O)Nc1nnc(CCOc2ccccc2OC)s1`, the cytotoxicity at 10 µM amounted to 2.38%.

As for `CC(C)N1CCOC(c2ccnc(N(C)C)n2)C1` (stereo not given), the cytotoxicity at 10 µM was -0.104%.

Turning to `Cc1n[nH]c(C)c1CC(=O)N1CCC(O)(CN2CCOCC2)C1` (stereo not given), the cytotoxicity at 10 µM was 3.1%.

In the case of `COc1ccccc1C1(O)CCCN(C(=O)c2ccnn2C(C)C)C1` (stereo not given), the cytotoxicity at 10 µM was 2.59%.

Take `CC(=O)NCC(=O)N1CCOC(c2cccc(N)n2)C1` (stereo not given): the cytotoxicity at 10 µM is -4.68%.

Consider `Cc1cccc(C(=O)N2CC(Cc3nccc4ccn(C)c34)C2)n1`, for which the cytotoxicity at 10 µM is -40.5%.

With `CC(C)CC(=O)N1CCN(Cc2cc(-c3ccncc3)nn2C)CC1`, the cytotoxicity at 10 µM is -23.2%.

`CCc1ncnc(N2CCCC(c3cc(C(N)=O)[nH]n3)C2)c1F` (stereo not given): the cytotoxicity at 10 µM was -4.68%.

Turning to `CC(NCc1ccccn1)c1ccc(N2CCN(C)CC2)c(F)c1` (stereo not given), the cytotoxicity at 10 µM was -7.85%.

In the case of `CC(C)c1nc(CC(=O)N2CCN(C)CC2c2ccccc2)cs1` (stereo not given), the cytotoxicity at 10 µM was -12.6%.

Turning to `CCOc1cccc(NC(=O)c2cnc(C)cn2)n1`, the cytotoxicity at 10 µM stood at 4.14%.

Regarding `O=c1[nH]cnc2c1CCN(S(=O)(=O)c1cccc(OC(F)(F)F)c1)C2`, the cytotoxicity at 10 µM was -2.87%.

For the compound `Cc1cc(C(=O)NCCSC2CCCC2)no1`, the cytotoxicity at 10 µM was -2.21%.

In the case of `CC(c1ccccc1)N(C)CC(=O)NCCC#N` (stereo not given), the cytotoxicity at 10 µM stood at 3.52%.

As to `O=C(OCCNc1ncccn1)c1ccc(Cl)s1`, the cytotoxicity at 10 µM is -2.43%.

As to `CN(CCOc1ccc(C#N)cc1)CC1CC1`, the cytotoxicity at 10 µM is 1.47%.

As to `COc1c(C2CCCN2CC(=O)Nc2nccs2)c(C)nn1C` (stereo not given), the cytotoxicity at 10 µM was -2.38%.

As to `NS(=O)(=O)CCN1CCN(c2ccccc2O)CC1`, the cytotoxicity at 10 µM was determined as 9.1%.

Regarding `O=C(Cc1cccs1)NCC1(O)CCSCC1`, the cytotoxicity at 10 µM was -10.5%.

Regarding `O=C(CNc1cc2c(cc1Cl)OCCO2)NCC(F)(F)F`, the cytotoxicity at 10 µM turned out to be 0.49%.

Regarding `Cc1cccc(CNC(=O)Nc2ccn(CCN(C)C)n2)c1`, the cytotoxicity at 10 µM was -4.47%.

For `Cc1ccc(Br)c(S(=O)(=O)NCc2ccnn2C)c1`, the cytotoxicity at 10 µM stood at 0.67%.

Turning to `CN(CCc1ccncc1)C(=O)C1CSCN1C(=O)CC(C)(C)C` (stereo not given), the cytotoxicity at 10 µM was 10.2%.

On to `N#Cc1ccc(N2CCC(c3nc(C(F)(F)F)c[nH]3)CC2)nc1`, for which the cytotoxicity at 10 µM is -7.09%.

Regarding `Cc1nsc(NC2CC(=O)N(C(C)(C)C)C2)n1` (stereo not given), the cytotoxicity at 10 µM was -8.52%.

With `COc1ncnc(N(C)C)c1NC(=O)Cc1c[nH]c2ccc(F)cc12`, the cytotoxicity at 10 µM is -4.2%.

On to `CCCn1nc(C(=O)N2CCCC2c2noc(C)n2)ccc1=O` (stereo not given), for which the cytotoxicity at 10 µM is 3.57%.

With `CN(C(=O)CN1CCC(c2cc3ccccc3[nH]2)CC1)C(C)(C)C#N`, the cytotoxicity at 10 µM was 6.24%.

On to `O=C(Nc1ccc2c(c1)OC1(CCCCC1)O2)c1ccc(=O)[nH]n1`, for which the cytotoxicity at 10 µM came to 14.1%.

Consider `CCCN(Cc1cnn(C)c1)CC1CCCN(S(C)(=O)=O)C1` (stereo not given), for which the cytotoxicity at 10 µM amounted to 15.1%.

On to `Cc1cccc(N2CCN(C(=O)CC3(O)CCCC3)C(C)C2)n1` (stereo not given), for which the cytotoxicity at 10 µM was 15.9%.

`CC(C)(C)CC(=O)N1CSCC1C(=O)NCc1cccc(C#N)c1` (stereo not given): the cytotoxicity at 10 µM is -9.78%.

Take `Cc1cc(N(C)C)nc(NCCn2cccn2)n1`: the cytotoxicity at 10 µM was 5.65%.

As for `CC(OCC(F)(F)F)C(=O)N1CCCCC1` (stereo not given), the cytotoxicity at 10 µM was -3.45%.

Take `CCOc1ccc(CCCC(=O)N2CCC(C(=O)NC)C2)cc1C` (stereo not given): the cytotoxicity at 10 µM came to 1.85%.

Take `COc1ccc(C(C(=O)O)N(C)Cc2ccon2)cc1Cl` (stereo not given): the cytotoxicity at 10 µM is -5.02%.

Turning to `Cc1cc(CN2CCN(C(=O)C3CCC3)[C@@H]3CS(=O)(=O)C[C@@H]32)ccc1F`, the cytotoxicity at 10 µM worked out at 0.66%.

As for `COc1ccc(OC)c(C2CCN(C(=O)CCc3n[nH]c(N)n3)C2)c1` (stereo not given), the cytotoxicity at 10 µM was 5.27%.

`O=C(CCc1cc2n(n1)CCCNC2)N1CCSCC1`: the cytotoxicity at 10 µM was 8.55%.

For `CC/C=C(\C)CN1CCC(CNC(=O)c2ccc(=O)[nH]c2)CC1`, the cytotoxicity at 10 µM amounted to 8.06%.

`Cc1ccnc(NCC2(N(C)C)CCOCC2)n1`: the cytotoxicity at 10 µM turned out to be 3.81%.

On to `CCn1nc(C)c(CN(CCOC)C(=O)c2cnc(C)nc2O)c1C`, for which the cytotoxicity at 10 µM was -2.27%.

For `COc1cccc(N2CCN(Cc3ccc4ccn(C)c4c3)CC2=O)c1`, the cytotoxicity at 10 µM stood at 17.3%.

Take `Cc1nn(C)c2nc(N(Cc3ccncc3)CC3CCCO3)sc12` (stereo not given): the cytotoxicity at 10 µM worked out at 9.42%.

As for `CCc1nc(C)c([C@H]2CN(C)C[C@@H]2C(=O)Nc2ccc3[nH]ncc3c2)[nH]1`, the cytotoxicity at 10 µM was -1.67%.

Regarding `CCc1nccc(CN2CCC(CNC(=O)c3occc3C)C2)n1` (stereo not given), the cytotoxicity at 10 µM is 6.95%.

In the case of `Cc1nc(C)n(CCNC(=O)C(C)n2ccnc2C(C)C)n1` (stereo not given), the cytotoxicity at 10 µM is -6.57%.

For `Cc1ccsc1[C@@H]1CCN(C(=O)CCOc2ccccc2)C[C@H]1O`, the cytotoxicity at 10 µM was -0.602%.

Take `COC(=O)C1CCN(C(=O)c2cccc(NS(C)(=O)=O)c2C)CC1`: the cytotoxicity at 10 µM is -6.71%.

`COCC(=O)N1Cc2c(-c3cccc(C)c3)nc(N)nc2C1C` (stereo not given): the cytotoxicity at 10 µM was -0.607%.

For the compound `CCCC(=O)N1CCN(c2cc(-n3cnc(C)c3C)nc(C)n2)CC1`, the cytotoxicity at 10 µM was -1.89%.

For `CCC(NC(=O)c1nn(C)cc1C(=O)O)c1ccc(C)cc1` (stereo not given), the cytotoxicity at 10 µM was -3.42%.

On to `O=C(CNC(=O)c1ccc2c(c1)CCC2)NCCNc1ncccn1`, for which the cytotoxicity at 10 µM was -6.5%.

With `Cc1nc(-c2ccsc2)ccc1C(=O)NCC(C)N1CCOCC1` (stereo not given), the cytotoxicity at 10 µM was -3.92%.

For the compound `Cc1nc(C)n(CC2CCCCN2CC(=O)NC(C2CC2)C2CC2)n1` (stereo not given), the cytotoxicity at 10 µM was -8.61%.

As for `O=C(c1cccc2ncccc12)N1CCC(Nc2cccnn2)CC1`, the cytotoxicity at 10 µM was -14.7%.

With `O=C(NCCNC(=O)c1scnc1Cl)c1ccoc1`, the cytotoxicity at 10 µM was -7.91%.

For the compound `O=C(NCCNc1ncccn1)C1CC(=O)N(Cc2ccccc2)C1` (stereo not given), the cytotoxicity at 10 µM is -16.2%.

Take `COc1cccc(COCC(=O)N2CCCC(n3cncn3)C2)c1` (stereo not given): the cytotoxicity at 10 µM was -21.1%.

Turning to `COCc1nc(C(=O)N2CCCC(n3ccnc3C)C2)cs1` (stereo not given), the cytotoxicity at 10 µM is -33.6%.

With `Cc1cnn(CC2CCCN2CC(=O)Nc2cc(C)on2)c1` (stereo not given), the cytotoxicity at 10 µM is -26.7%.

For the compound `CCc1nc(CN2CCN(C(C)c3nc(C4CC4)no3)CC2)no1` (stereo not given), the cytotoxicity at 10 µM is -9.45%.

On to `CCc1n[nH]c(C2CN(C(=O)c3cscn3)CCO2)n1` (stereo not given), for which the cytotoxicity at 10 µM stood at 5.08%.

`O=C(NCCc1ccn(-c2ccccc2)n1)N1CCCC(CO)C1` (stereo not given): the cytotoxicity at 10 µM is -23.1%.

With `COc1ccnc(N2CCCN(C(=O)Cc3ccc(C)s3)CC2)n1`, the cytotoxicity at 10 µM was -2.12%.

Take `c1cnnc(N2CCCC2CNc2ncnc3c2CCC3)c1` (stereo not given): the cytotoxicity at 10 µM is -0.626%.

Consider `CN(C)CCN1C(=O)CCC12CCCN(C(=O)c1ccncc1F)C2` (stereo not given), for which the cytotoxicity at 10 µM was determined as 3.06%.

In the case of `Cc1ccc(CN2CCC3(CCCC(=O)N3)CC2)s1`, the cytotoxicity at 10 µM was -3.45%.

For `Cn1cc(N2C(=O)CC[C@@H]3[C@H]2CCN3Cc2cccc(C#N)c2)cn1`, the cytotoxicity at 10 µM came to 8.51%.

Turning to `Cc1cccc(CN2C(=O)CCC23CCN(C(=O)c2ccco2)CC3)n1`, the cytotoxicity at 10 µM was 4.17%.

With `CCCS(=O)(=O)N1CCC2(CN(c3ccsc3)C(=O)CN2C)C1` (stereo not given), the cytotoxicity at 10 µM was -21.1%.

Take `Cc1nnc(N2C[C@@H](Oc3ccccn3)[C@H]3OCCC[C@H]32)s1`: the cytotoxicity at 10 µM is -5%.

`Cn1ccnc1C(=O)NCc1cnc2n1CCN(CC1CC1)CC2`: the cytotoxicity at 10 µM is 5.93%.

On to `O=C(CC1CCCC1)N1C[C@H](Oc2cccnc2)[C@H]2OCCC[C@H]21`, for which the cytotoxicity at 10 µM came out at 3.82%.

Take `CCS(=O)(=O)N1C[C@H]2CCC[C@@]2(COc2ccccn2)C1`: the cytotoxicity at 10 µM was -4.09%.

As for `Cc1ccc(CN2CCc3[nH]nc(C(=O)N4CCN(C)CC4)c3C2)o1`, the cytotoxicity at 10 µM is -8.19%.

In the case of `CCN1C(=O)CCC12CCCN(Cc1ccc(F)cc1)CC2` (stereo not given), the cytotoxicity at 10 µM was -0.861%.

With `CCN1CCCn2c(nc(CNC(=O)c3cnoc3C)cc2=O)C1`, the cytotoxicity at 10 µM amounted to 6.13%.

Consider `COCCN1C[C@@H]2CC[C@H]1CN(Cc1cc(=O)c3cc(C)ccc3[nH]1)C2`, for which the cytotoxicity at 10 µM was -5.31%.

With `O=C(NCC1CCC(c2ccnc3ncnn23)CC1)c1ccccn1` (stereo not given), the cytotoxicity at 10 µM came out at 3.64%.

Consider `COCCN1C(=O)[C@@H]2CC[C@H]1CN(Cc1nnc(-c3ccccc3)o1)C2`, for which the cytotoxicity at 10 µM is -4.94%.

As to `O[C@@H]1CC(CNCC2CCCC2)(COc2cccnc2)C[C@@H]1O` (stereo not given in full), the cytotoxicity at 10 µM is -6.53%.

(Values after ChEMBL document CHEMBL4513216, “Probing the Open Global Health Chemical Diversity Library for Multistage-Active Starting Points for Next-Generation Antimalarials” (ACS Infect Dis, 2020).)
